Source: ChEMBL document CHEMBL1124794, “Synthesis, chemistry, and antineoplastic activity of alpha-halopyridinium salts: potential pyridone prodrugs of acylated vinylogous carbinolamine tumor inhibitors” (J Med Chem, 1990)
Blank lines part the entries; values can stand above or below the compound they belong to.

Legend:
[1] = Effect of pH on carbamate hydrolysis in 0.05 M buffer concentration at the pH 9.0, 25 degree C.; type: ADME
Summary of the method: (§1)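 Bis-carbamate in acetonitrile–water (1:1; buffer added to a 0.5 mg/mL acetonitrile solution), 0.05 M buffer, ionic strength 0.136 (KCl), 25 ± 0.1 °C. Buffers: phosphate pH 2.0; citrate pH 3.0–3.5; succinate pH 4.0; acetate pH 5.0; phosphate pH 6.0–8.0; borate pH 9.0; carbonate pH 10.0. HPLC bis-carbamate peak-area loss, ln(area0/areat) vs time slope = kobs. Duplicates averaged.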

[2] = Effect of phosphate buffer on carbamate hydrolysis in acetonitrile-water at the concentration of 0.01 M on pH 7.4, 25 degree C.; type: ADME
Summary of the method: (§2)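 Bis-carbamate in acetonitrile–water (1:1), 25 ± 0.1 °C. Citrate buffer at pH 3.0 or phosphate buffer at pH 7.4, at 0.01, 0.025 or 0.05 M, ionic strength 0.136 (KCl). Kinetics followed by HPLC as the decrease in bis-carbamate peak area. The regression slope of ln(area0/areat) vs time gave pseudo-first-order kobs. Duplicates averaged.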

[3] = Effect of phosphate buffer on carbamate hydrolysis in acetonitrile-water at the concentration of 0.025 M on pH 3.0, 25 degree C.; type: ADME; settings: in the assay text read “citrate buffer” for “phosphate buffer”; summary of the method: as §2
[4] = Effect of phosphate buffer on carbamate hydrolysis in acetonitrile-water at the concentration of 0.025 M on pH 7.4, 25 degree C.; type: ADME; summary of the method: as §2
[5] = Half life at the concentration of 0.025 M.; type: ADME
[6] = Half life at the concentration of 0.05 M.; type: ADME
[7] = Half life at the pH 3.5; type: ADME; settings: buffer; summary of the method: as §1
[8] = Half life at the pH 4.0; type: ADME; settings: buffer; summary of the method: as §1
[9] = Half life at the pH 9.0; type: ADME; settings: buffer
Summary of the method: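 Bis-carbamate hydrolysis in acetonitrile–water (1:1) with 0.05 M borate buffer (boric acid–NaOH), pH 9.0, ionic strength 0.136 adjusted with KCl, 25 °C, thermostated. Loss of the bis-carbamate peak area was tracked by HPLC. k_obs is the slope of ln(area0/areat) vs time. Values are averages of two determinations.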

L1210 [10] = test: In vivo activity against murine L1210 tumor system at the dose of 60 mg/kg, activity expressed as KE; type: functional, Mus musculus
Summary of the method: (§3)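 L1210 lymphocytic leukemia: ascitic fluid with ca. 10^6 cells injected ip into CD2F1 mice. Dosing started 24 h after inoculation and was repeated daily for five doses in total, from solutions or suspensions made fresh each day. Toxicity day survivors were scored on day 5. Body weight difference is day 5 minus day 1. %T/C is based on median survival time versus controls.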

L1210 [11] = test: In vivo activity against murine L1210 tumor system at the dose of 60 mg/kg, activity expressed as body weight difference; T-C; type: functional, Mus musculus; summary of the method: as §3
[12] = In vivo activity against murine M5076 tumor system at the dose of 36 mg/kg, activity expressed as KE; type: functional, Mus musculus
Summary of the method: (§4)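 M5076: ascitic fluid with ca. 10^6 cells inoculated ip into CD2F1 mice. Dosing started 24 h after inoculation and was then given every 4 days for four doses in total, from solutions or suspensions made fresh each day. Toxicity day survivors were scored on day 5. Body weight difference is day 14 minus day 1. %T/C is based on median survival time versus controls.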

P388 [13] = test: In vivo activity against P388 Lymphocytic Leukemia in CD2F1 mice at the dose of 100 mg/kg, activity expressed as body weight difference; T-C; type: functional, Mus musculus
Summary of the method: (§5)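 CD2F1 mice were inoculated with ascitic fluid holding ca. 10^6 P388 cells. Drug was given daily from 24 h after inoculation, from solutions or suspensions made fresh each day, some as a saline suspension. TDS is survivors/initial animals on day 5. BWD is body weight on day 5 minus day 1. %T/C compares median survival of treated and control mice.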

P388 [14] = test: In vivo activity against P388 Lymphocytic Leukemia in CD2F1 mice at the dose of 12.5 mg/kg, activity expressed as body weight difference; T-C; type: functional, Mus musculus; summary of the method: as §5
P388 [15] = test: In vivo activity against P388 Lymphocytic Leukemia in CD2F1 mice at the dose of 25 mg/kg, activity expressed as body weight difference; T-C; type: functional, Mus musculus; summary of the method: as §5
[16] = Effect of pH on the hydrolysis of pyridinium Moity in 0.05 M buffer concentration at the pH 7.0; type: ADME
Summary of the method: (§6)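 Pyridinium salt in 0.05 M phosphate buffer, pH 6.0–8.0 (set by pH meter), ionic strength 0.25 M, 25 °C. Decrease in the pyridinium UV absorbance maximum followed over time to give pseudo-first-order kobs and half-life.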

[17] = Effect of pH on the hydrolysis of pyridinium Moity in 0.05 M buffer concentration at the pH 8.0; type: ADME; summary of the method: as §6
[18] = Effect of phosphate buffer on the hydrolysis of alpha Fluoropyridinium Moity at the concentration of 0.10M, pH 6.5, 25 degree C; type: ADME
Summary of the method: (§7)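 α-Fluoropyridinium hydrolysis to pyridone in phosphate buffer at 0.02, 0.05 or 0.10 M, pH 6.5 or 8.0, ionic strength […] °C. Pyridinium UV absorbance maximum followed with time to give pseudo-first-order kobs and half-life.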

[19] = Half life at the concentration of 0.02 M.; type: ADME
[20] = In vivo activity against murine M5076 tumor system at the dose of 50 mg/kg, activity expressed as TDS; 10/10; type: functional, Mus musculus
MX1 = test: In vivo activity against murine MX-1 tumor system at the dose of 150 mg/kg, activity expressed as TDS; 0/6; type: functional, Mus musculus
L1210 [21] = test: In vivo activity against murine L1210 tumor system at the dose of 50 mg/kg, activity expressed as KE; type: functional, Mus musculus; summary of the method: as §3
[22] = In vivo activity against murine M5076 tumor system at the dose of 25 mg/kg, activity expressed as body weight difference; type: functional, Mus musculus; summary of the method: as §4
[23] = In vivo activity against murine M5076 tumor system at the dose of 50 mg/kg, activity expressed as %T/C.; type: functional, Mus musculus
L1210 [24] = test: In vivo activity against murine L1210 tumor system at the dose of 100 mg/kg, activity expressed as TDS; 0/6; type: functional, Mus musculus; summary of the method: as §3
L1210 [25] = test: In vivo activity against murine L1210 tumor system at the dose of 25 mg/kg, activity expressed as TDS; 6/6; type: functional, Mus musculus; summary of the method: as §3
L1210 [26] = test: In vivo activity against murine L1210 tumor system at the dose of 50 mg/kg, activity expressed as TDS; 5/6; type: functional, Mus musculus; summary of the method: as §3
P388 [27] = test: In vivo activity against P388 Lymphocytic Leukemia in CD2F1 mice at the dose of 12.5 mg/kg, activity expressed as body weight difference; type: functional, Mus musculus; summary of the method: as §5
[28] = Effect of phosphate buffer on the hydrolysis of alpha Fluoropyridinium Moity at the concentration of 0.05M, pH 6.5, 25 degree C; type: ADME; summary of the method: as §7
[29] = Effect of Ionic strength (1.0M NaCl)on the hydrolysis of pyridinium Moity in 0.02 M buffer concentration, pH 7.4,25 degree C; type: ADME
Summary of the method: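 Pyridinium salt in 0.02 M phosphate buffer, pH 7.4, 25 °C, with NaCl varied 0.10–1.0 M. Loss of the pyridinium chromophore's UV absorbance maximum (conversion to pyridone) followed over time. Pseudo-first-order kobs and half-life derived from that decay.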

[30] = In vivo activity against murine M5076 tumor system at the dose of 50 mg/kg, activity expressed as body weight difference; type: functional, Mus musculus

K obs [1]: 0.0129 min⁻¹
K obs [2]: 0.0133 min⁻¹
K obs [3]: 0.0342 min⁻¹
K obs [4]: 0.0134 min⁻¹
half-life [5]: 20.3 min
half-life [6]: 22.8 min
half-life [7]: 32.5 min
half-life [8]: 46.7 min
half-life [9]: 54 min
Structure (SMILES): CC(C)NC(=O)OCc1c(COC(=O)NC(C)C)c(-c2ccn(C)c(=O)c2)n2c1CCC2
KE (L1210 [10]): -0.5
BWD (L1210 [11]): -3.2 g
KE [12]: -1.69
BWD (P388 [13]): -1.8 g
BWD (P388 [14]): -0.1 g
BWD (P388 [15]): -0.6 g

K obs [16]: 0.0208 min⁻¹
K obs [17]: 0.052 min⁻¹
K obs [18]: 0.0138 min⁻¹
half-life [19]: 133 min
K obs [28]: 0.0072 min⁻¹
K obs [29]: 0.007 min⁻¹
Structure (SMILES): CC(C)NC(=O)OCc1c(COC(=O)NC(C)C)c(-c2cc[n+](C)c(F)c2)n2c1CCC2.[I-]
TDS [20]: 10
TDS (MX1): 0
KE (L1210 [21]): -1.94
BWD [22]: 0.4 g
T/C [23]: 118%
TDS (L1210 [24]): 0
TDS (L1210 [25]): 6
TDS (L1210 [26]): 5
BWD (P388 [27]): -1.3 g
BWD [30]: 1.4 g
